Experimental data from publication PMC9075791 (RSC Advances, 2019).

How the values were obtained:
[1] = Cell-free aggregation assay; format: physicochemical; conditions: for Detected CAC: critical aggregation concentration, 1× HBSS, 20 mM HEPES, pH 7.2; for aggregator / non-aggregator in aggregation assay: real time dose responses
How it was run: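 Assay buffer (1× HBSS, 20 mM HEPES, pH 7.2) was equilibrated in wells of the RWG reader for 1 h. After a 2 min baseline, a compound dilution series (from DMSO stocks, maximum 1‰ final DMSO) was added and wavelength shift was recorded for 1 h. A DMSO range set the background. Responses at a fixed time were plotted against concentration to give the CAC. Each assay was run at least three times.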

HT-29 cells = test: DMR agonism assay; format: cell-based, Human
How it was run: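 HT-29 cells were grown in McCoy's 5A with 10% FBS at 37 °C/5% CO2. They were seeded on RWG biosensor plates for ~24 h to form a monolayer, washed, and held 1 h in HBSS/20 mM HEPES pH 7.2, or in the same buffer with tween-80 for detergent runs. After a 2 min baseline, test compound was added and DMR was monitored for 1 h. The background-corrected maximal amplitude was used. Two independent runs, each at least in duplicate (n = 4).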

Muscarinic M3 receptor = Muscarinic M3 receptor (Homo sapiens, UniProt P20309); test: DMR desensitization assay, M3; format: cell-based; conditions: HT-29 cells; active compounds at concentrations above 50 μM
Sequence of Muscarinic M3 receptor (P20309 whole entry): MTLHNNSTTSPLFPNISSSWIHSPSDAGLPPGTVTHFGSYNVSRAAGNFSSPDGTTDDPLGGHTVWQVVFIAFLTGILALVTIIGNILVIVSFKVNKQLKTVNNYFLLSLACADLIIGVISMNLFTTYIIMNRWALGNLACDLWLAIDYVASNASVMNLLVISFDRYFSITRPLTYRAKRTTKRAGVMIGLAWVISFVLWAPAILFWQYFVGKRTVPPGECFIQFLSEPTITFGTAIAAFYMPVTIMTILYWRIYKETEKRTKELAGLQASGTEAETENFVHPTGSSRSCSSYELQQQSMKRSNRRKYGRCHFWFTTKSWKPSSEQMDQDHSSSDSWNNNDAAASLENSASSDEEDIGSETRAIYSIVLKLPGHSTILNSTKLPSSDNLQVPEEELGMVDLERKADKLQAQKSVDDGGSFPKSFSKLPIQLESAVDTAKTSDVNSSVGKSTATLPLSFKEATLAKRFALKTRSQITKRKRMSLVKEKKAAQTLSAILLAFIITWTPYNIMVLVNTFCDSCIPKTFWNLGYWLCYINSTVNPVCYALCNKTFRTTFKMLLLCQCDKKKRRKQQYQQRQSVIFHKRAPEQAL

[2] = cited from earlier work

Row | SMILES | Detected CAC [1] | aggregator / non-aggregator in aggregation assay [1] | DMR response (in words) (HT-29 cells; to its solubility limit) | inhibition of the DMR response of acetylcholine against muscarinic M3 receptor (Muscarinic M3 receptor) | Literature CAC detected by DLS [2] | DMR response (HT-29 cells; at 100 μM)
1 | COc1cc(/C=C/C(=O)CC(=O)/C=C/c2ccc(O)c(OC)c2)ccc1O [Curcumin] | 9.6 µM | aggregator | barely triggered any cellular mass redistributions | did not inhibit | 17 ([ref. 16]) μM | 
2 | O=c1c(-c2ccc(O)cc2)coc2cc(O)cc(O)c12 [Genistein] | 42.8 µM |  |  |  | <75 ([ref. 12]) μM | 
3 | O=c1cc(-c2ccc(O)c(O)c2)oc2cc(O)cc(O)c12 [Luteolin] | 1.6 µM |  |  |  | <50 ([ref. 12]) μM | 
4 | O=C(O)c1cccnc1 [Nicotinic acid] |  | non-aggregator |  |  |  | 
5 | COc1cc(O)c2c(c1)C(=O)c1cc(C)cc(O)c1C2=O [Physcion] | Undetected |  |  |  | 0.32 ([ref. 16]) μM | 
6 | O=c1c(O)c(-c2ccc(O)c(O)c2)oc2cc(O)cc(O)c12 [Quercetin] | 5.7 µM |  |  | false inhibited |  | less than 100 pm
7 | COc1cc(C2Oc3cc([C@H]4Oc5cc(O)cc(O)c5C(=O)[C@@H]4O)ccc3OC2CO)ccc1O (some centres unmarked) [Silybin] | 25.2 µM |  |  |  | 0.47 ([ref. 16]) μM | 
